Laboratory results taken from ChEMBL document CHEMBL3112511, “1,2-Dihydro-2-oxopyridine-3-carboxamides: the C-5 substituent is responsible for functionality switch at CB2 cannabinoid receptor” (Eur J Med Chem, 2014).
Calls of active or inactive are those of the source. The rule behind the calls is not given here.

Experiments:
Cannabinoid receptor 1 [1] = molecular target: Cannabinoid receptor 1 (Homo sapiens, UniProt P21554); assay: Displacement of [3H]CP55,940 from human recombinant CB1 receptor expressed in HEK293 cell membranes after 90 mins
Cannabinoid receptor 2 [2] = molecular target: T1, Cannabinoid receptor 2 (Homo sapiens, UniProt P34972); assay: Displacement of [3H]CP55,940 from human recombinant CB2 receptor expressed in HEK293 cell membranes after 90 mins
HEK293 = assay: Selectivity index, ratio of Ki for human recombinant CB1 receptor expressed in HEK293 cell membranes to Ki for human recombinant CB2 receptor expressed in HEK293 cell membranes; type: cell-based
Cannabinoid receptor 2 [3] = molecular target: T1, Cannabinoid receptor 2; assay: Agonist activity at human CB2 receptor expressed in CHO membranes by [35S]GTPgammaS binding assay; type: functional, cell membranes
In short: (§1)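 [35S]GTPgammaS binding in membranes from hCB2-transfected CHO cells; stimulation or inhibition of constitutive activity measured from dose-response curves. Mock-transfected cell membranes as control. Three independent experiments in duplicate.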

Cannabinoid receptor 1 [4] = molecular target: Cannabinoid receptor 1 (Rattus norvegicus, UniProt P20272); assay: Agonist activity at CB1 receptor in rat cerebellar membranes by [35S]GTPgammaS binding assay; type: functional, cell membranes, Cerebellum, Membrane
In short: (§2)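 [35S]GTPgammaS binding in rat cerebellar membranes as CB1R-mediated G protein activity; compounds tested for stimulation or antagonism. Three independent experiments in duplicate.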

[5] = Selectivity ratio of EC50 for CB1 receptor in rat cerebellar membranes to EC50 for human CB2 receptor expressed in CHO membranes; type: cell membranes
Cannabinoid receptor 2 [6] = molecular target: T1, Cannabinoid receptor 2; assay: Inverse agonist activity at human CB2 receptor expressed in CHO membranes by [35S]GTPgammaS binding assay; type: functional, cell membranes; in short: as §1
[7] = molecular target: Cannabinoid receptor 1 (Rattus norvegicus) (UniProt P20272); assay: Antagonist activity at CB1 receptor in rat cerebellar membranes at <10 uM by [35S]GTPgammaS binding assay; type: functional, cell membranes; settings: Cerebellum, Membrane; in short: as §2
[8] = molecular target: Cannabinoid receptor 1 (Rattus norvegicus) (UniProt P20272); assay: Agonist activity at CB1 receptor in rat cerebellar membranes at <10 uM by [35S]GTPgammaS binding assay; type: functional, cell membranes; settings: Cerebellum, Membrane; in short: as §2
Cannabinoid receptor 2 [9] = molecular target: T1, Cannabinoid receptor 2; assay: Neutral antagonist activity at human CB2 receptor expressed in CHO membranes by [35S]GTPgammaS binding assay in presence of SR144528; type: functional, cell membranes
In short: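 [35S]GTPgammaS binding in hCB2-CHO membranes; compound added against inverse agonist SR144528 at 3 nM to assess reversal of its response. Three independent experiments in duplicate.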

Cannabinoid receptor 2 [10] = molecular target: T1, Cannabinoid receptor 2; assay: Antagonist activity at human CB2 receptor expressed in CHO membranes assessed as inhibition of HU-210-induced [35S]GTPgammaS binding; type: functional, cell membranes
In short: (§3)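 [35S]GTPgammaS binding in hCB2-CHO membranes; test compound against HU210 (1 nM for single-point reversal; full HU210 dose-responses for competitive analysis, pA2 derived). Three independent experiments in duplicate.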

Cannabinoid receptor 2 [11] = molecular target: T1, Cannabinoid receptor 2; assay: Partial inverse agonist activity at human CB2 receptor expressed in CHO membranes by [35S]GTPgammaS binding assay relative to basal control; type: functional, cell membranes; in short: as §1
Cannabinoid receptor 2 [12] = molecular target: T1, Cannabinoid receptor 2; assay: Competitive antagonist activity at human CB2 receptor expressed in CHO membranes assessed as inhibition of HU-210-induced [35S]GTPgammaS binding; type: functional, cell membranes; settings: read-out: pA2 (converted); in short: as §3

Sequence of Cannabinoid receptor 1 (Rattus norvegicus) (P20272 whole entry): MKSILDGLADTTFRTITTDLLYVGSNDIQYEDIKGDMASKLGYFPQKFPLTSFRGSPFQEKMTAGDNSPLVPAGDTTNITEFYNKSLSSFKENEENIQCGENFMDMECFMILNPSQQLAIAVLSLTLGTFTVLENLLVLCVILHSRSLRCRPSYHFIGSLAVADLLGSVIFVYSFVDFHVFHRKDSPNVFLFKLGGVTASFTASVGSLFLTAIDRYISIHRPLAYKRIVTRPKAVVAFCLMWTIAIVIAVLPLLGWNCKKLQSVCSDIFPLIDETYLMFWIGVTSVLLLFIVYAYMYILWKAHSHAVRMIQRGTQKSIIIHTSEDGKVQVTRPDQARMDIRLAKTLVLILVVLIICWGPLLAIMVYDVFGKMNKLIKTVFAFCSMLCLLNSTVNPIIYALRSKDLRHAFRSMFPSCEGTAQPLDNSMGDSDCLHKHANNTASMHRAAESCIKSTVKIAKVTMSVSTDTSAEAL
T1 sequence (P34972 whole entry): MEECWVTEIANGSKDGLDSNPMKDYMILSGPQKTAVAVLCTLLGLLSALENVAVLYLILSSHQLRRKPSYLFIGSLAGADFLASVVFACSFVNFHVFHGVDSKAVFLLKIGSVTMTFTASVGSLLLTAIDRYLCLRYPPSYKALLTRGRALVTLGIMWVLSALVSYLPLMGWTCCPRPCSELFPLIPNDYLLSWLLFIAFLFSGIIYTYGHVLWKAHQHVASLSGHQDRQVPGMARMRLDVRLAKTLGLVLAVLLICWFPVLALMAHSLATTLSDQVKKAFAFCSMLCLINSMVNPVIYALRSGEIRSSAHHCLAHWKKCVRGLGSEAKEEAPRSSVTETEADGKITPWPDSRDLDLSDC
Sequence of Cannabinoid receptor 1 (Homo sapiens, UniProt P21554) (P21554 whole entry): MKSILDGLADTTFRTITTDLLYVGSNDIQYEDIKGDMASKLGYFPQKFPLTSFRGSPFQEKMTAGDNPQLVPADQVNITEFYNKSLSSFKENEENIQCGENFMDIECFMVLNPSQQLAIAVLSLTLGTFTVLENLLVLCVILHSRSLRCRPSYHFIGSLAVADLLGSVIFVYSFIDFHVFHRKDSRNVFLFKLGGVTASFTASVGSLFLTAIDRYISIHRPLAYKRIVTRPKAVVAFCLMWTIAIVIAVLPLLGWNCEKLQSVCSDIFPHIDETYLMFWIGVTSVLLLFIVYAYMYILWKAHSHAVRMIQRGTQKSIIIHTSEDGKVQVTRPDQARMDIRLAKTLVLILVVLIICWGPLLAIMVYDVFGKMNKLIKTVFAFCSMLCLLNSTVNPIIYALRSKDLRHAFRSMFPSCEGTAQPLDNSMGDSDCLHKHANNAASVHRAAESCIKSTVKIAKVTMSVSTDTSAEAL
Sequence of Cannabinoid receptor 1 (Rattus norvegicus, UniProt P20272) (P20272 whole entry): as the sequence (P20272 whole entry) above

| SMILES | Ki (Cannabinoid receptor 1 [1]) | Ki (Cannabinoid receptor 2 [2]) | Ratio Ki (HEK293) | other results |
| --- | --- | --- | --- | --- |
| CC1CCC(NC(=O)c2cccn(Cc3ccccc3)c2=O)CC1 (stereo not drawn) | 386 nM | 53 nM | 7.3 |  |
| CCCCn1cc(Br)cc(C(=O)NC2CCCCCC2)c1=O | 23 nM | 5.1 nM | 4.5 |  |
| O=C(NC1CCCCCC1)c1cccn(Cc2ccc(I)cc2)c1=O | 1270 nM | 187 nM | 6.8 |  |
| CCOC(=O)CCCn1cccc(C(=O)NC2CCCCCC2)c1=O | > 10000 nM | 1830 nM |  |  |
| O=C(NC1CCCCCC1)c1cccn(Cc2ccccc2)c1=O | 56 nM | 8 nM | 7 |  |
| O=C(NC1CCCCCC1)c1cccn(Cc2ccc(Cl)cc2)c1=O | 55 nM | 4.2 nM | 13.1 |  |
| O=C(NC1CCCCCC1)c1cc(/C=C/c2ccccc2)cn(Cc2ccc(F)cc2)c1=O | 24 nM | 7.9 nM | 3 |  |
| CCCCn1cccc(C(=O)NC2CCC(C)CC2)c1=O (stereo not drawn) | 1620 nM | 104 nM | 15.6 |  |
| O=C(O)CCCn1cccc(C(=O)NC2CCCCCC2)c1=O | > 10000 nM | > 10000 nM |  |  |
| O=C(NC1CCCCCC1)c1cccn(Cc2ccc(F)cc2)c1=O |  |  | 5.5 | EC50 (Cannabinoid receptor 2 [3]): 6.31 nM; EC50 (Cannabinoid receptor 1 [4]): 1580 nM; Ratio EC50 [5]: 200 |
| O=C(NC1CCCCCC1)c1cc(-c2ccc(F)cc2)cn(CCN2CCOCC2)c1=O | 2730 nM | 63 nM | 43.4 |  |
| CCOC(=O)/C=C/c1cc(C(=O)NC2CCCCCC2)c(=O)n(Cc2ccc(F)cc2)c1 | 24.8 nM | 13.7 nM | 1.8 |  |
| CC1CCC(NC(=O)c2cccn(Cc3ccc(F)cc3)c2=O)CC1 (stereo not drawn) | 70 nM | 4.8 nM | 14.6 |  |
| O=C(NC1CCCCCC1)c1cccn(Cc2cccc(I)c2)c1=O | 1830 nM | 397 nM | 4.6 |  |
| CC1CCC(NC(=O)c2cccnc2OCc2ccc(F)cc2)CC1 (stereo not drawn) | 884 nM | 80 nM | 11 |  |
| CC1CCC(NC(=O)c2cccnc2OCc2ccccc2)CC1 (stereo not drawn) | 3090 nM | 594 nM | 5.2 |  |
| O=C(NC1CCCCCC1)c1cc(-c2ccccc2)cn(Cc2ccc(F)cc2)c1=O | 35 nM | 1.2 nM | 29 | IC50 (Cannabinoid receptor 2 [6]): 1.58 nM; Activity [7]: inactive; Activity [8]: inactive |
| CC1CCC(NC(=O)c2cccn(CCO)c2=O)CC1 (stereo not drawn) | > 10000 nM | > 10000 nM |  |  |
| O=C(NC1CCCCCC1)c1cc(Br)cn(CCN2CCOCC2)c1=O | 243 nM | 65 nM | 3.7 |  |
| O=C(NC1CCCCCC1)c1cccnc1OCc1ccccc1 | 1920 nM | 481 nM | 4 |  |
| CC1CCC(NC(=O)c2cccn(CCCO)c2=O)CC1 (stereo not drawn) | > 10000 nM | > 10000 nM |  |  |
| O=C(NC1CCCCCC1)c1cc(Br)cn(Cc2ccc(F)cc2)c1=O | 8.8 nM | 2.2 nM | 4 |  |
| CCCCOc1ncc(Br)cc1C(=O)NC1CCCCCC1 | > 10000 nM | 396 nM |  |  |
| COc1ccc(-c2cc(C(=O)NC3CCCCCC3)c(=O)n(Cc3ccc(F)cc3)c2)cc1 | 63 nM | 1 nM | 63 | Activity (Cannabinoid receptor 2 [9]): Active; Activity [7]: inactive; inhibition (Cannabinoid receptor 2 [10]): Dose-dependent effect; Activity (Cannabinoid receptor 2 [3]): inactive; Activity (Cannabinoid receptor 2 [11]): 88%; Activity [8]: inactive; Kb (Cannabinoid receptor 2 [12]): 100 nM |
| O=C(NC1CCCCCC1)c1cc(-c2ccc(F)cc2)cn(Cc2ccc(F)cc2)c1=O | 24 nM | 2.8 nM | 8.6 |  |
| CCCn1cccc(C(=O)NC2CCC(C)CC2)c1=O (stereo not drawn) | > 10000 nM | 583 nM |  |  |
